Bioassay records deposited in PubChem by The Scripps Research Institute Molecular Screening Center.
OX1R antag-1: blocks the human orexin 1 receptor. inhibition, % at 5 µM. CHO/OX1R cells, Fluo-8 calcium fluorescence, orexin A. O43613. hit rate 0.43% among 330,000;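 active means inhibition above its plate's threshold, mean inhibition of all tested compounds on the plate plus 3 SD, cut at about 37% in these data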;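 further: 0% = orexin A challenge wells and 100% = SB-334867-A antagonist wells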
Target sequence (O43613 whole entry, looked up): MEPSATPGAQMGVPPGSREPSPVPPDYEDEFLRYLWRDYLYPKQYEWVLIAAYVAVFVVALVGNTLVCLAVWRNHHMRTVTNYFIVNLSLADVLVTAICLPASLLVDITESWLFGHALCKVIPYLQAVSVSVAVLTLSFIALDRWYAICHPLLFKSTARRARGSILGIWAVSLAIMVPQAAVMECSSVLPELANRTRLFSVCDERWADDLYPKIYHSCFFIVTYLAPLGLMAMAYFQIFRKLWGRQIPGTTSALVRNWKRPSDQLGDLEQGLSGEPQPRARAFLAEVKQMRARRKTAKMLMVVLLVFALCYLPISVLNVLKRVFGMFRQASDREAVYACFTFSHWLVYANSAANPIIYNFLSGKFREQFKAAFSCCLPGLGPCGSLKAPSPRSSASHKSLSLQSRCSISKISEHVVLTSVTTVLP
TAAR1 antagonist: antagonists of human TAAR1 | Q96RJ0 | CHO RD-HGA16 TAAR1, Fluo-8 calcium fluorescence, antagonist | inhibition, % at 3 µM | hit rate 1.5% among 360,000 | AID 624466;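 active means inhibition above a per-plate cutoff, the mean inhibition of test compounds on that plate plus 3 SD, cut at about 49% in these data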;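 further: 0% = DMSO plus EC80 beta-PEA response and 100% = DMSO alone without agonist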
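System: RD-HGA16 CHO cells with stable hTAAR1 and Gα16 | Probe or stimulus: EC80 β-phenethylamine stimulus | Dosing: 3 µM, single point | Times: Dye loading 75 min at 37 °C, then 30 min room temperature | Measured by: Fluo-8 calcium-sensitive fluorescence | Read-out basis: % inhibition of agonist calcium response | Replicates: n of 1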
OX1R antag-2: blocks the human orexin 1 receptor; hit rate 1.8% among 330,000; inhibition, % at 6.6 µM; OX1R-expressing cells, FRET antagonist read-out; in the data active means inhibition mostly above about 38%, no sharp cut-off; inactive means mostly below about 40%;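 further: 0% = agonist challenge alone and 100% = reference antagonist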
TAAR1 agonist: human TAAR1 agonism. hit rate 0.99% among 360,000. Q96RJ0. CHO RD-HGA16 TAAR1, Fluo-8 calcium fluorescence; vehicle wells 0%, saturating PEA agonist 100%. activation, % at 3 µM;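 active means activation above the mean activation of all test compounds in the run plus 3 SD, cut at about 38% in these data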
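Assay system: CHO-derived RD-HGA16 cells with stable Gα16 and human TAAR1; timing: 17-24 h seeding, 75 min 37 °C dye, 30 min RT; read-out: % activation from peak over basal fluorescence ratio, DMSO-to-PEA scaled; measured by: kinetic Fluo-8 calcium fluorescence; benchmarks: low control DMSO, high control PEA (EC100); doses: 3 µM single concentration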
CHO parental Ca: counter-screen: ATP calcium response change in parental CHO cells; parental CHO-K1, ATP-induced calcium, Fluo-8 fluorescence; inhibition, % at 5.6 µM; hit rate 0.63% among 330,000;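 active means inhibition above that plate's mean sample inhibition plus 3 SD, cut at about 26% in these data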;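 further: 0% = ATP-challenged DMSO wells and 100% = DMSO wells without ATP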
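Test system: untransfected parental CHO cell line. Compound: one dose, 5.6 µM nominal. Detection: intracellular calcium via Fluo-8 no-wash fluorescent dye. Measure: % inhibition. Benchmarks: ATP-challenged DMSO wells low, unchallenged DMSO wells high.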
OX1R HTRF confirm: confirmation of human orexin 1 receptor antagonists, HTRF format; hit rate 49% among 1,800; inhibition, % at 6.6 µM; shares compounds with OX1R antag-2; OX1R-expressing cells, HTRF antagonist assay; in the data active means inhibition above about 55%;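 further: CHO cells expressing OX1R stimulated with orexin A at about EC80; 0% = agonist challenge alone and 100% = reference antagonist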
CHO-K1 HTRF: counter-screen for OX1R antagonists: effect in parental CHO-K1 cells; shares compounds with OX1R antag-2; HTRF counterscreen; inhibition, % at 6.6 µM; hit rate 48% among 1,800; AID 493232; in the data active means inhibition above about 17%;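 further: 0% = agonist challenge with vehicle and 100% = vehicle alone without agonist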
* = called active by the depositor; / = no result shown. An excerpt weighted towards active compounds, which were near 3.9% of everything screened.

SMILES	OX1R antag-1	TAAR1 antagonist	OX1R antag-2	TAAR1 agonist	CHO parental Ca	OX1R HTRF confirm	CHO-K1 HTRF
N#C/C(=N\Nc1ccc(Cl)cc1)C(=N)N1CCCCC1	-23	4	77*	6	17	18	11
COc1ccccc1C(O)c1ncc(-c2cccc3ccccc23)[nH]1 (stereo unspecified)	/	-18	/	8	/	/	/
CC(=O)c1cccc(NC(=O)CCNS(=O)(=O)c2cccc3nonc23)c1	-5	4	97*	-1	-20	25	23*
O=C1C2C(C(=O)N1/N=C/c1ccc([N+](=O)[O-])o1)C1C=CC2C12CC2 (stereo unspecified)	-18	6	80*	-2	-15	47	59*
Cc1nc(C)c(-c2csc(NCc3ccco3)n2)s1	-9	-14	12	1	-17	/	/
Cc1ccc2nc3c(cc(C#N)c(=O)n3-c3nccs3)c(=O)n2c1	-13	3	169*	6	-4	90*	77*
O=C(Cc1cccs1)Nc1cccc(-c2nc3ccccc3o2)c1	7	28	77*	10	-21	74*	0
CCN1CCN(CCC2Oc3cc([N+](=O)[O-])ccc3NC2=O)CC1 (stereo unspecified)	-10	-9	78*	0	2	44	25*
Cc1ccccc1CNC(=O)c1ccccc1NS(C)(=O)=O	0	3	105*	2	-12	26	0
Cc1ccc(C(=O)NC(C)c2ccc(F)cc2)cc1 (stereo unspecified)	5	-10	12	0	9	/	/
CNc1nc(-c2ccc3c(c2)CCN3C(=O)CC(C)(C)C)c(C)s1	-18	0	31	0	-18	/	/
COc1ccc(S(=O)(=O)Nc2ccc3c(c2)n(C)c(=O)n3C)cc1C	-1	9	8	8	-12	/	/
C=CCN(C(=O)c1csnn1)C(C(=O)NC1CCCC1)c1ccc(F)cc1 (stereo unspecified)	-27	-11	16	-4	-11	/	/
COc1cc(SC)ccc1C(=O)Nc1ccc2ncccc2c1	-1	9	90*	2	-23	86*	14
CSc1ccc(Cn2c(C)c(C(=O)NCc3ccc(C(C)C)cc3)sc2=O)cc1	/	18	/	0	/	/	/
COC(=O)c1c(NC(=O)c2ccco2)sc2c1C(C(=O)OC)CC2 (stereo unspecified)	-1	-7	80*	2	-29	62*	-6
CC(=O)Nc1c([N+](=O)[O-])cc2[nH]c(=O)[nH]c2c1[N+](=O)[O-]	-12	0	185*	1	-3	50	71*
CCCC(=O)c1ccc(N2CCN(C(=O)c3ccccc3)CC2)c(F)c1	-2	20	35	10	3	/	/
Cn1c(SCC(=O)N/N=C/c2ccc([N+](=O)[O-])s2)nnc1-c1ccccc1	-6	-4	87*	0	-15	37	52*
Clc1cccc(/C=N\Nc2nccs2)c1	-11	-14	82*	17	-28	19	-11
N#CC(C#N)=c1ccc2c(c1)NC1(CCCCC1)N=2	-4	-9	191*	7	-8	52	58*
CCOC(=O)c1c(NC(=O)COC(=O)CNC(=O)c2ccc(Cl)cc2Cl)sc(C(=O)N(C)C)c1C	-17	-32	10	1	-17	/	/
O=c1oc2ccccc2c(O)c1/C=N/c1ncccn1	-6	-7	47	2	-6	/	/
COc1cccc2oc3ccc(C#Cc4ccccn4)cc3c(=O)c12	4	17	85*	8	-17	91*	0
C/C(=C\C(=O)c1ccncc1)Nc1ccccc1O	0	20	91*	3	3	24	7
SMILES	OX1R antag-1	TAAR1 antagonist	OX1R antag-2	TAAR1 agonist	CHO parental Ca	OX1R HTRF confirm	CHO-K1 HTRF
O=C(NCCc1ccc(Cl)cc1)c1ccc2c(=O)[nH]c3c(C(=O)NCC4CCCO4)sc(=S)n3c2c1 (stereo unspecified)	/	1	/	-1	/	/	/
CN1CCCCC(NC(=O)c2cccc(C(F)(F)F)c2)C1=O (stereo unspecified)	/	7	/	0	/	/	/
CCCC[n+]1ccc(-c2nc3ccc([N+](=O)[O-])cc3[nH]2)cc1	-13	7	113*	-2	-5	56*	80*
O=C(Nc1ccc(O)c(-c2nc3ccccc3s2)c1)C1=COCCO1	-5	29	88*	2	-11	46	15
CN(C)C(CNC(=O)c1cc2ccccc2oc1=O)c1ccccc1 (stereo unspecified)	-37	-1	92*	2	-7	35	43*
CCOC(=O)[C@H]1[C@H]2COc3ccccc3[C@@H]2N2C(=O)CNC(=O)[C@@]12C	3	-6	22	4	-3	/	/
O=c1c2ccccc2ncn1CCCOc1ccccc1[N+](=O)[O-]	-13	3	13	14	-14	/	/
COc1ccc(NC(=O)C2CCCN(C(=O)Nc3ccc(OC)cc3)C2)cc1 (stereo unspecified)	-7	-11	23	0	-13	/	/
CC1(C(=O)Nc2ccc3c(c2)OCCO3)CN(S(C)(=O)=O)CC(=O)N1CCc1ccccc1F (stereo unspecified)	/	0	/	5	/	/	/
O=Nc1c2nc3ccccc3n(O)c-2c2ccccc12	-32	4	91*	9	-14	38	49*
CCN(CC(=O)Nc1ccccc1OC)C(=O)COc1ccc2ccccc2c1	14	4	97*	4	-19	66*	4
O=C(NCC(c1ccco1)N1CCCCC1)c1ccc(S(=O)(=O)Nc2ccccc2)cc1 (stereo unspecified)	-11	-16	9	15	-10	/	/
Nc1c(-c2ccc(F)c(F)c2)nc2ncccn12	/	6	/	1	/	/	/
CCCN1CCC(=NNc2ccc(S(N)(=O)=O)cc2[N+](=O)[O-])CC1	0	-6	85*	2	-5	38	56*
CNCc1cc(Br)c(OCC(=O)Nc2ccccc2OC)c(OC)c1	-26	0	15	5	-17	/	/
CCc1nc2ccc(C(=O)Nc3cccc(NS(C)(=O)=O)c3)cn2c1N(C)CCN1CCOCC1	/	-16	/	1	/	/	/
CC(=O)Nc1ccc(C(=O)OCC(=O)NC2CCCCCC2)cc1	/	-12	/	2	/	/	/
CC(=O)C1(O)C(C)CC2C3CC(F)C4(O)CC(O)CCC4(C)C3CCC21C (stereo unspecified)	/	5	/	6	/	/	/
Cn1c(SCC(=O)N/N=C/c2cc([N+](=O)[O-])ccc2O)nnc1-c1ccccc1	-14	-13	1	0	-19	/	/
COCC(C)NC(=O)c1cccc([N+](=O)[O-])c1 (stereo unspecified)	2	5	127*	0	-1	19	19*
Nc1sc2c(c1C(=O)c1ccccc1)CCCC2	-19	-8	12	-1	-11	/	/
CCN(c1cccc(C)c1)c1nc2ccsc2c(=O)s1	-19	-8	29	3	-27	/	/
CN1CCc2cc3c(c4c2[C@H]1[C@H](O)c1ccccc1-4)OCO3	-17	-19	119*	0	-1	66*	35*
